Measured values published in ChEMBL document CHEMBL1123566, “Synthesis and cardiac electrophysiological activity of 2- and 3-[(substituted phenyl)alkyl]quinuclidines. Structure-activity relationships” (1987).
Where “and” joins values, the source holds several entries; their conditions need not be identical. Identical values can stand only once.

What was measured:
[1] = tested on: Canis familiaris; assay: Conduction time was determined by intraduodenal administration of two doses of 30 mg/kg (high dose) of compound in anesthetized dogs. Value was reported for experiment 1; type: functional, Canis lupus familiaris
Outline: (§1)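 Anesthetized dogs; compound given intraduodenally, generally as two doses, the second a cumulative (high) dose. LV functional refractory period and conduction time measured 15, 30 and 45 min after dosing; heart rate and blood pressure measured during nonpacing intervals. Values are % change from control, given per individual animal. Active if FRP or CT prolonged by ≥12%.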

[2] = organism: Canis familiaris; assay: In vitro electrophysiological evaluation in canine cardiac Purkinje fibres reported as % change for action potential duration at 1-100 uM concentration range; type: functional, Canis lupus familiaris, Purkinje fiber
Outline: (§2)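 Canine cardiac Purkinje fibres, intracellular microelectrode recording, paced at a basic cycle length of 1 s. APD95 and Vmax read simultaneously. Compound: 10 mM stock in deionized water, diluted into Tyrode's solution, tested over the stated concentration range. Each fibre used once as its own control. Result is % change from control, given at 10 µM or as the maximum with its concentration. M = <10% decrease or an increase in Vmax.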

[3] = organism: Canis familiaris; assay: In vitro electrophysiological evaluation in canine cardiac ventricular muscle reported as % change for conduction time(CT) at 10 uM at 0.1-100 uM concentration range; Minimal (<10% decrease or increase in CT).; type: functional, Canis lupus familiaris, Muscle tissue
[4] = organism: Canis familiaris; assay: In vitro electrophysiological evaluation in canine cardiac Purkinje fibres reported as percent change Vmax at 10 uM at concentration range of 1-100 uM.; type: functional; settings: Canis lupus familiaris, Purkinje fiber; outline: as §2
[5] = tested on: Canis familiaris; assay: Heart rate was determined by intraduodenal administration of two dosages of 30 mg/kg of compound in anesthetized dogs. Value was reported for experiment 1; type: functional, Canis lupus familiaris; outline: as §1
[6] = tested on: Canis familiaris; assay: Left ventricular refractory period was determined by intraduodenal administration of two doses of 10 mg/kg (low dose) of compound in anesthetized dogs. Value was reported for experiment 1; type: functional, Canis lupus familiaris, Cardiac ventricle
[7] = tested on: Canis familiaris; assay: Heart rate was determined by intraduodenal administration of two dosages of 10 mg/kg of compound in anesthetized dogs. Value was reported for experiment 2; type: functional, Canis lupus familiaris; outline: as §1
[8] = organism: Canis familiaris; assay: (§3) In vitro electrophysiological evaluation in canine cardiac occurred is 100 uM; type: functional; settings: Canis lupus familiaris; Heart
[9] = tested on: Canis familiaris; assay: Mean arterial blood pressure was determined by intraduodenal administration of two dosages of 10 mg/kg of compound in anesthetized dogs. Value was reported for experiment 2; type: functional, Canis lupus familiaris
Outline: (§4)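 Anesthetized dogs received two intraduodenal doses, the second cumulative (low dose/high dose). Left ventricular FRP and CT were measured 15, 30 and 45 min after dosing. Heart rate and mean blood pressure were taken during nonpacing intervals. Values are percent change from control. The vehicle was 5% dextrose in water/tragacanth. Activity was defined as ≥12% prolongation of FRP or CT.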

[10] = tested on: Canis familiaris; assay: Left ventricular refractory period was determined by intraduodenal administration of two doses of 10 mg/kg (low dose) of compound in anesthetized dogs. Value was reported for experiment 2; type: functional, Canis lupus familiaris, Cardiac ventricle
[11] = organism: Canis familiaris; assay: In vitro electrophysiological evaluation in canine cardiac ventricular muscle reported as % change for the functional refractory period (FRP) at 10 uM at concentration range of 0.1-100 uM; design: species or system Canis lupus familiaris, Muscle tissue
Outline: (§5)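 Canine right ventricle and papillary muscle strips in oxygenated Tyrode's solution, fitted with stimulating and recording electrodes. The extra-stimulus conduction-interval method was adapted for in vitro use. FRP and CT were read from a conduction-interval curve before and after various compound concentrations, and expressed as percent change from control. Compounds were taken from 10 mM deionized-water stock into Tyrode's. Each strip was used once as its own control.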

[12] = organism: Canis familiaris; assay: (§6) In vitro electrophysiological activity in canine cardiac occurred is 10 uM; type: functional, Canis lupus familiaris, Heart
[13] = organism: Canis familiaris; assay: (§7) In vitro electrophysiological activity in canine cardiac occurred is 100 uM; type: functional, Canis lupus familiaris, Heart
[14] = tested on: Canis familiaris; assay: Conduction time was determined by intraduodenal administration of two doses of 24 mg/kg (high dose) of compound in anesthetized dogs. Value was reported for experiment 2; type: functional, Canis lupus familiaris; outline: as §1
[15] = organism: Canis familiaris; assay: In vitro electrophysiological evaluation in canine cardiac ventricular muscle reported as maximum % change for functional refractory period (FRP) at 0.1-100 uM concentration range; concentration at which it occurred is 100 uM.; design: species or system Canis lupus familiaris, Muscle tissue; outline: as §5
[16] = organism: Canis familiaris; assay: In vitro electrophysiological evaluation in canine cardiac Purkinje fibres reported as maximum percent change Vmax concentration range of 1-100 uM; Minimal (<10% decrease or increase in V max).; type: functional; settings: Canis lupus familiaris; Purkinje fiber; outline: as §2
[17] = organism: Canis familiaris; assay: as §6; type: functional, Canis lupus familiaris, Heart; remark: listed apart in the source
[18] = tested on: Canis familiaris; assay: Left ventricular refractory period was determined by intraduodenal administration two doses of 30 mg/kg (high dose) of compound in anesthetized dogs. Value was reported for experiment 1; type: functional, Canis lupus familiaris, Cardiac ventricle
[19] = organism: Canis familiaris; assay: In vitro electrophysiological evaluation in canine cardiac ventricular muscle reported as maximum % change for conduction time(CT) at 0.1-100 uM concentration range; Minimal (<10% decrease or increase in CT).; type: functional, Canis lupus familiaris, Muscle tissue; outline: as §5
[20] = tested on: Canis familiaris; assay: Mean arterial blood pressure was determined by intraduodenal administration of two dosages of 24 mg/kg of compound in anesthetized dogs. Value was reported for experiment 2; type: functional, Canis lupus familiaris
[21] = tested on: Canis familiaris; assay: Mean arterial blood pressure was determined by intraduodenal administration of two dosages of 30 mg/kg of compound in anesthetized dogs. Value was reported for experiment 1; type: functional, Canis lupus familiaris; outline: as §4
[22] = tested on: Canis familiaris; assay: Heart rate was determined by intraduodenal administration of two doses of 10 mg/kg (low dose) of compound in anesthetized dogs. Value was reported for experiment 1; type: functional, Canis lupus familiaris; outline: as §1
[23] = tested on: Canis familiaris; assay: Conduction time was determined by intraduodenal administration of two doses of 10 mg/kg (low dose) of compound in anesthetized dogs. Value was reported for experiment 2; type: functional, Canis lupus familiaris; outline: as §1
[24] = tested on: Canis familiaris; assay: Mean arterial blood pressure was determined by intraduodenal administration of two dosages of 10 mg/kg of compound in anesthetized dogs. Value was reported for experiment 1; type: functional, Canis lupus familiaris; outline: as §4
[25] = tested on: Canis familiaris; assay: Conduction time was determined by intraduodenal administration of two doses of 10 mg/kg (low dose) of compound in anesthetized dogs. Value was reported for experiment 1; type: functional, Canis lupus familiaris; outline: as §1
[26] = tested on: Canis familiaris; assay: Heart rate was determined by intraduodenal administration of two dosages of 24 mg/kg of compound in anesthetized dogs. Value was reported for experiment 2; type: functional, Canis lupus familiaris; outline: as §1
[27] = organism: Canis familiaris; assay: In vitro electrophysiological evaluation in canine cardiac Purkinje fibres reported as percent change Vmax at 10 uM at concentration range of 1-100 uM; Minimal (<10% decrease or increase in V max).; type: functional; settings: Canis lupus familiaris, Purkinje fiber; outline: as §2
[28] = organism: Canis familiaris; assay: In vitro electrophysiological evaluation in canine cardiac Purkinje fibres reported as % change for action potential duration at a concentration of 10 uM; type: functional, Canis lupus familiaris, Purkinje fiber; outline: as §2
[29] = tested on: Canis familiaris; assay: Left ventricular refractory period was determined by intraduodenal administration of two doses of 24 mg/kg (high dose) of compound in anesthetized dogs. Value was reported for experiment 2; type: functional, Canis lupus familiaris, Cardiac ventricle
[30] = organism: Canis familiaris; assay: In vitro electrophysiological evaluation in canine cardiac ventricular muscle reported as maximum % change for functional refractory period (FRP) at 0.1-100 uM concentration range; concentration at which it occurred is 1 uM; design: species or system Canis lupus familiaris, Muscle tissue; outline: as §5
[31] = organism: Canis familiaris; assay: In vitro electrophysiological evaluation in canine cardiac ventricular muscle reported as maximum % change for conduction time(CT) at 0.1-100 uM concentration range; concentration at which it occurred is 100 uM; type: functional, Canis lupus familiaris, Muscle tissue; outline: as §5
[32] = organism: Canis familiaris; assay: as §3; type: functional; settings: Canis lupus familiaris; Heart; remark: listed apart in the source
[33] = organism: Canis familiaris; assay: In vitro electrophysiological evaluation in canine cardiac Purkinje fibres reported as percent change Vmax at 10 uM at concentration range of 0.1-100 uM; Minimal (<10% decrease or increase in V max).; type: functional, organism-based; settings: Canis lupus familiaris, Purkinje fiber; outline: as §2
[34] = organism: Canis familiaris; assay: as §7; type: functional, Canis lupus familiaris, Heart; remark: listed apart in the source
[35] = organism: Canis familiaris; assay: In vitro electrophysiological evaluation in canine cardiac ventricular muscle reported as maximum % change for functional refractory period (FRP) at 0.1-100 uM concentration range; concentration at which it occurred is 10 uM; design: species or system Canis lupus familiaris, Muscle tissue; outline: as §5
[36] = organism: Canis familiaris; assay: In vitro electrophysiological evaluation in canine cardiac ventricular muscle reported as maximum % change for functional refractory period (FRP) at 0.1-100 uM concentration range; concentration at which it occurred is 100 uM; design: species or system Canis lupus familiaris, Muscle tissue; outline: as §5
[37] = organism: Canis familiaris; assay: In vitro electrophysiological evaluation in canine cardiac Purkinje fibres reported as % change for action potential duration at 10 uM at 1-100 uM concentration range; type: functional, Canis lupus familiaris, Purkinje fiber; outline: as §2

Cl.O=C(CCC1C(=O)C2CCN1CC2)c1ccc([N+](=O)[O-])cc1 (centres undefined)
CT [1]: 2%
APD95 [2]: 53% and 25%
CT [3]: <10%
Vmax [4]: -17%
HR [5]: -31%
LV FRP [6]: 14%
HR [7]: -35%
Vmax [8]: -23%
Mean blood pressure [9]: -10%
LV FRP [10]: 16%
FRP [11]: 15% and 17%
APD95 [12]: 36% and 25%
APD95 [13]: 13% and -10%
CT [14]: 11%
FRP [15]: 25% and 22%
Vmax [16]: < 10%
APD95 [17]: 53%
LV FRP [18]: 15%
CT [19]: <10%
Mean blood pressure [20]: -1%
Mean blood pressure [21]: -21%
HR [22]: -23%
CT [23]: 6%
Mean blood pressure [24]: -11%
CT [25]: -1%
HR [26]: -40%
Vmax [27]: < 10%
APD95 [28]: 36%
LV FRP [29]: 19%

Cl.O=C(CCC1C(=O)C2CCN1CC2)c1ccc(Cl)c([N+](=O)[O-])c1 (centres undefined)
CT [3]: <10%
FRP [30]: 14%
CT [31]: 14% and 21%
Vmax [32]: -13%
Vmax [8]: -37% and -42%
FRP [11]: 21% and 14% and 26%
APD95 [13]: 4% and -11%
Vmax [33]: < 10%
CT [19]: <10%
APD95 [34]: 11%
FRP [35]: 21%
FRP [36]: 44%
Vmax [27]: < 10%
APD95 [28]: 4% and 3%
APD95 [37]: 1%
